Key:
Oryctolagus cuniculus [1] = species: Oryctolagus cuniculus; assay: Ratio of I50 of compound and I50 of theophylline for inhibition of cAMP phosphodiesterase isolated from rabbit lung
How it was run: (§1)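 Partially purified cAMP PDEs from beef heart, rabbit lung and rabbit kidney. Assay mixture in 0.5 mL: 25 μmol Tris-HCl pH 7.5, 5 μmol MgCl2, 10–75 μg enzyme protein, 350 pmol [3H]cAMP, and at least seven inhibitor concentrations (0.5 μM–5 mM). 5'-AMP formed measured at at least three time points (3–12 min) to confirm linear rates. I50 read graphically from % inhibition vs log concentration; α = I50 compound / I50 theophylline, with theophylline run in each experiment.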

Oryctolagus cuniculus [2] = species: Oryctolagus cuniculus; assay: Ratio of I50 of compound and I50 of theophylline for inhibition of cAMP phosphodiesterase isolated from rabbit kidney
Bos taurus = species: Bos taurus; assay: Relative inhibition of bovine heart cAMP phosphodiesterase compared to theophylline; how it was run: as §1
[3] = Inhibition of ADP-induced platelet aggregation at 100 ug/mL
Sus scrofa [4] = species: Sus scrofa; assay: Inhibition of ADP-induced platelet aggregation at 100 ug/mL; type: functional
How it was run: (§2)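 Platelet-rich plasma from pig blood anticoagulated with sodium citrate (final 0.3 g/100 mL in blood), spun 500g for 20 min at 20 °C; about 2.0–8.0×10^8 platelets/mL, counted in duplicate. ADP-induced aggregation followed turbidimetrically at 600 nm with stirring (Born method). Criterion: 50% inhibition at ≤100 mcg/mL test compound, compared with adenosine as standard.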

Sus scrofa [5] = species: Sus scrofa; assay: Inhibition of ADP-induced platelet aggregation at 50 ug/mL; type: functional; how it was run: as §2
Oryctolagus cuniculus [6] = species: Oryctolagus cuniculus; assay: Relative inhibition of rabbit lung cAMP Phosphodiesterase compared to theophylline; how it was run: as §1
[7] = tested on: cAMP phosphodiesterase (Bos taurus); assay: Relative inhibition of beef heart cAMP phosphodiesterase compared to theophylline; details: target entry is the homologue from another species
Sus scrofa [8] = species: Sus scrofa; assay: Inhibition of ADP-induced platelet aggregation at 25 ug/mL; type: functional; how it was run: as §2
Oryctolagus cuniculus [9] = species: Oryctolagus cuniculus; assay: Relative inhibition of rabbit lung cAMP Phosphodiesterase compared to theophylline (Insoluble)

Ratio (Oryctolagus cuniculus [1]) | Ratio (Oryctolagus cuniculus [2]) | SMILES | also measured
0.6 | 0.6 | CCOC(=O)c1cnc2ccnn2c1Cl | 
9.4 |  | CCCNc1cc(C)nc2c(CC)cnn12 | 
0.6 | 0.6 | CCCOc1c(C(=O)OCC)cnc2ccnn12 | 
1.8 | 2 | CCOC(=O)c1cnc2ccnn2c1N(CC)CC | Ratio (Bos taurus): 2.3
2 | 1 | CCOC(=O)c1cnc2ccnn2c1S | Ratio (Bos taurus): 1.2
0.5 |  | Cc1cc(NCCO)n2nccc2n1 | 
4.3 | 0.8 | CCOC(=O)c1cnc2ccnn2c1SCC | 
1.5 |  | Cc1cc(NN)n2nccc2n1 | 
8.9 |  | CCSc1cc(C)nc2c(CC)cnn12 | 
0.9 | 1 | CCOC(=O)c1cnc2ccnn2c1N | inhibition at 100 µg/mL (Sus scrofa [4]): 94%; inhibition at 50 µg/mL (Sus scrofa [5]): 50%
5.4 |  | CCCOc1cc(C)nc2c(CC)cnn12 | 
1.4 |  | CCOc1cc(C)nc2ccnn12 | 
0.5 | 1 | CCOC(=O)c1cnc2c(Br)cnn2c1O | inhibition at 100 µg/mL (Sus scrofa [4]): 88%; inhibition at 50 µg/mL (Sus scrofa [5]): 34%
4.3 | 5.2 | CCNc1c(C(=O)OCC)cnc2ccnn12 | inhibition at 100 µg/mL (Sus scrofa [4]): 86%; inhibition at 50 µg/mL (Sus scrofa [5]): 42%
2 | 1.1 | CCOC(=O)c1cnc2ccnn2c1NN(C)C | 
1.7 | 1.2 | CCOC(=O)c1cnc2ccnn2c1NCC(=O)O | inhibition at 100 µg/mL (Sus scrofa [4]): 76%; inhibition at 50 µg/mL (Sus scrofa [5]): 67%
1.5 | 0.3 | CCOC(=O)c1cnc2ccnn2c1NCCO | inhibition at 100 µg/mL (Sus scrofa [4]): 92%; inhibition at 50 µg/mL (Sus scrofa [5]): 47%
5.9 | 13 | CCCNc1c(C(=O)OCC)cnc2ccnn12 | 
1.5 |  | CCCCNc1cc(C)nc2c(Br)cnn12 | 
6.8 |  | COC(CNc1cc(C)nc2c(Br)cnn12)OC | 

More lines, now with the values behind:

SMILES | Ratio (Oryctolagus cuniculus [1]) | Ratio (Oryctolagus cuniculus [2]) | also measured
CCOC(=O)c1cnc2c(CC)cnn2c1SCC | 13 | 5.5 | 
CCCNc1c(C(=O)OCC)cnc2c(CC)cnn12 | 3.6 | 3.2 | 
CCOC(=O)c1cnc2c(Br)cnn2c1N(CC)CC | 6 | 6 | Ratio (Bos taurus): 3.5
CCCOc1c(C(=O)OCC)cnc2c(CC)cnn12 | 2.4 | 2.4 | 
CCCOc1c(OCC)cnc2c(CC)cnn12 | 1.6 | 1.3 | 
Nc1ncnc2c1ncn2[C@@H]1O[C@H](CO)[C@@H](O)[C@H]1O [ADENOSINE] |  |  | inhibition at 100 µg/mL [3]: 64%
CCCNc1c(OCC)cnc2c(CC)cnn12 | 3.7 | 3.4 | 
CCOc1cnc2c(CC)cnn2c1NCC(=O)O | 0.7 | 0.4 | 
CCCOc1c(C(=O)OCC)cnc2c(Br)cnn12 | 2.7 | 1.8 | 
CCCNc1c(C(=O)OCC)cnc2c(Br)cnn12 | 6 | 7.2 | inhibition at 100 µg/mL (Sus scrofa [4]): 50%
CCNc1c(C(=O)OCC)cnc2c(Br)cnn12 | 4 | 8 | inhibition at 100 µg/mL (Sus scrofa [4]): 77%
CCOC(=O)c1cnc2c(C(=O)OCC)cnn2c1N | 1.5 | 2 | inhibition at 100 µg/mL (Sus scrofa [4]): 96%; inhibition at 50 µg/mL (Sus scrofa [5]): 47%; Ratio (Bos taurus): 0.7
CCOC(=O)c1cnc2c(Br)cnn2c1NCCO | 1.3 | 3.1 | inhibition at 100 µg/mL (Sus scrofa [4]): 72%
CCOc1cnc2c(CC)cnn2c1NCCC(=O)O | 1 | 0.6 | 
CCOC(=O)c1cnc2c(C(=O)OCC)cnn2c1O | 0.6 | 0.4 | inhibition at 100 µg/mL (Sus scrofa [4]): 68%; inhibition at 50 µg/mL (Sus scrofa [5]): 23%
Cc1cc(N2CCCCC2)n2nccc2n1 |  |  | Ratio (Oryctolagus cuniculus [6]): 2.4; Ratio [7]: 1.5
CCOC(=O)c1cnc2c(Br)cnn2c1N |  |  | inhibition at 100 µg/mL (Sus scrofa [4]): 68%; inhibition at 25 µg/mL (Sus scrofa [8]): 67%; Ratio (Oryctolagus cuniculus [9]): Insoluble
CCOC(=O)c1cnc2c([N+](=O)[O-])cnn2c1N |  |  | Ratio (Oryctolagus cuniculus [9]): Insoluble
CCOC(=O)c1cnc2c(CC)cnn2c1NN(C)C | 3.7 | 1.4 | 
CCOC(=O)c1cnc2c(Br)cnn2c1NCC(=O)O | 2.4 | 1.5 | Ratio (Bos taurus): 2.6

From ChEMBL document CHEMBL1122019, “Synthesis and enzymic activity of 6-carbethoxy- and 6-ethoxy-3,7-disubstituted-pyrazolo[1,5-a]pyrimidines and related derivatives as adenosine cyclic 3' ,5'-phosphate phosphodiesterase inhibitors” (1982)
